A selection: hits, their analogues and other compounds. The true share with any hit is near 3.9%.
NS3 helicase inh = inhibitors of HCV NS3 helicase, primary screen, biochemical, Cy5 molecular beacon fluorescence. Hepatitis C virus NS3 helicase. NS3 helicase DNA unwinding. inhibition, % at 10.9 µM. 290,000 compounds, 0.56% hits. AID 1800, 2009;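 active means inhibition above the mean of all tested compounds plus 3 SD, set per campaign, cut at about 35% in these data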
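Test system: hepatitis C virus NS3 helicase domain fragment enzyme. Also added: annealed dual-labelled DNA beacon duplex, ATP-started. Timing: 60 min unwinding reaction at 25 °C after ATP addition. Technique: Cy5 fluorescence. Measure: % inhibition of unwinding.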
HSF1 inhib = HSF1 inhibitors in luciferase reporter cells, primary screen, cell-based, NIH3T3, luminescence | NIH3T3-HGL HSE-luciferase, MG132-induced, luminescence 8 h; stronger effect = lower value | activity change, negative = inhibition, % at 7.5 µM (by protocol) | 300,000 compounds, 0.77% hits | AID 2098, 2009;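 active means more than half of replicate wells show activity change below -50%, luminescence cut by over half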;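 further: luciferase reports HSF-1 transcriptional activity via heat shock element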
HSF-1 act = HSF-1 activators, primary screen, NIH3T3-HGL cells, MG132 stress, luminescence, single point; NIH3T3-HGL HSF-1 luciferase reporter, 8 h; 100% = twice DMSO control signal; activation, % at 9 µM; 300,000 compounds, 1.7% hits;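 active means mean replicate activation of at least 50% with a set share of replicates each reaching 50%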
DNA FID counter-1 = compounds displacing fluorescent DNA intercalator, primary screen, artefact control for HCV NS3 helicase inhibitor project, biochemical, FID fluorescence; inhibition, % at 7.9 µM; DNA fluorescent intercalator displacement; 290,000 compounds, 0.17% hits;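 further: higher means more ethidium bromide displaced from hairpin DNA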
HSP90 refold inh = HSP90 inhibitors, primary screen, cell lysate, luminescence. Heat shock protein HSP 90 (rabbit reticulocyte lysate; luciferase refolding). Rabbit reticulocyte lysate, luciferase refolding luminescence, 3 h. inhibition, % at 5.6 µM. 290,000 compounds, 0.91% hits;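 active means inhibition above the screen-wide mean plus 3 SD, computed separately per campaign, cut at about 16% in these data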;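 further: inhibitors lower the luminescence because luciferase stays unfolded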
core dimer inh = inhibitors of HCV core protein dimerization, primary screen, biochemical, TR-FRET, high-throughput. inhibition, % at 5 µM. 300,000 compounds, 0.33% hits. AID 1899, 2009. TR-FRET GST/Flag-core106 dimerization, 1536-well;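 active means inhibition above the mean of all tested compounds plus 3 SD, set per screening campaign, cut at about 45% in these data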
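Material: Tagged HCV core106 pair (GST and Flag) | Amount: GST-core106 13.5 nM, Flag-core106 17 nM | Medium: KF-containing HEPES buffer, pH 7.45, DTT, CHAPS, BSA | Reagent: Eu donor and XL665 acceptor anti-tag antibodies | Schedule: 4 h at 22.5 °C | Technique: Time-resolved FRET, ex 340 nm, em 617 and 671 nm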
NS3 helicase cf = HCV NS3 helicase inhibitors, retest, confirmation, biochemical, Cy5 molecular beacon fluorescence, triplicate; shares compounds with NS3 helicase inh; NS3 helicase DNA unwinding; inhibition, % at 10.9 µM; 1,600 compounds, 31% hits; AID 1943, 2009;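 active means inhibition above the mean of all tested compounds plus 3 SD, cutoff set per campaign, cut at about 36% in these data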
DNA FID counter-2 = compounds displacing fluorescent DNA intercalator, artefact control for HCV NS3 helicase inhibitor project, biochemical, FID fluorescence, triplicate; shares compounds with NS3 helicase inh; DNA fluorescent intercalator displacement; inhibition, % at 7.9 µM; 1,600 compounds, 4% hits;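 further: higher means more displacement of ethidium bromide from the DNA hairpin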
FID counter DR = compounds displacing fluorescent intercalator from DNA, dose response, counter-screen for HCV NS3 helicase inhibitor project, biochemical, fluorescence. shares compounds with NS3 helicase inh. fluorescent intercalator displacement from DNA. IC50, µM. 120 tested, under 10 active. AID 2172, 2009; call rule not given here
Of the large screens only hits and unclear results are named; the others gave an inactive call (follow-up assays come after a bar, where shown). Unless noted, no stated cut-off is given here; in the data, active means inhibition above about 37%; inactive means the rest.

CC(C)C(C(=O)O)N1C(=O)/C(=C/c2cccn2C)SC1=S (stereo unspecified)	none (no result: HSF1 inhib, HSF-1 act)
Cc1cc(O)c2c(C)c(CC(=O)N3CCN(C(=O)C4COc5ccccc5O4)CC3)c(=O)oc2c1 (stereo unspecified)	NS3 helicase inh 46 | NS3 helicase cf inactive | DNA FID counter-2 inactive
CCOC(=O)c1c(-c2ccccc2)csc1N1C(=O)Nc2ccccc2N1O	NS3 helicase inh 47 | NS3 helicase cf 72 | DNA FID counter-2 inactive
N=C1/C(=C\c2ccc(-c3ccc(C(=O)O)cc3)o2)C(=O)N=C2SC=C(c3ccccc3)N12	NS3 helicase inh 36 (no result: core dimer inh) | NS3 helicase cf 73 | DNA FID counter-2 inactive
CC(OC(=O)c1nc(Cl)ccc1Cl)C(=O)c1ccccc1 (stereo unspecified)	none (no result: NS3 helicase inh, DNA FID counter-1, HSP90 refold inh)
Cc1ccc(S(=O)(=O)NN2C(=O)/C(=C/c3ccc(C(=O)O)cc3)SC2=S)cc1	NS3 helicase inh 37 | NS3 helicase cf inactive | DNA FID counter-2 inactive
CCOC(=O)c1cc(-c2ccc(/C=C3/C(=O)NC(=O)C(C#N)=C3C)o2)ccc1Cl	NS3 helicase inh 50 | NS3 helicase cf 71 | DNA FID counter-2 75
N#Cc1c(C(F)(F)F)cc(-c2ccco2)nc1SCc1ccncc1	NS3 helicase inh 44 | NS3 helicase cf inactive | DNA FID counter-2 inactive
O=C1NC(=O)C2(CCCCCCCCCCC2)N1	none
CCOC(=O)C1=C(N)N2C(=O)C(C)SC2=C(C(=O)OCC)C1c1ccc(O)cc1 (stereo unspecified)	NS3 helicase inh 39 | NS3 helicase cf inactive | DNA FID counter-2 inactive
O=C(O)CN1C(=O)/C(=C\c2cc(Br)ccc2OCc2ccc([N+](=O)[O-])cc2)SC1=S	NS3 helicase inh 56 | NS3 helicase cf 66 | DNA FID counter-2 56
CCC1=NN2C(=N)/C(=C\c3ccc(OCCOc4ccc(NC(C)=O)cc4)cc3)C(=O)N=C2S1	none
O=C(C=C1SCCS1)/C=C/c1ccco1	NS3 helicase inh 38 | NS3 helicase cf inactive | DNA FID counter-2 inactive
O=C(N/N=C/c1cc(Cl)c(O)c(Cl)c1)c1cc2c(ccc3ccccc32)o1	NS3 helicase inh 45 | NS3 helicase cf 53 | DNA FID counter-2 inactive | FID counter DR inactive
Oc1ccc(Nc2ccnc3cc(Cl)ccc23)cc1	none
CC(=O)N/C(=C\c1ccc(C)cc1)C(=O)O	none
Cc1ccc(-c2nn(Cc3ccccc3)cc2/C=C/C(=O)O)cc1	NS3 helicase inh 44 | NS3 helicase cf inactive | DNA FID counter-2 inactive
Cc1nc2sc(C(c3cccc(F)c3)N3CC(C)OC(C)C3)c(O)n2n1 (stereo unspecified)	none
CCOc1ccc(/C=c2\sc3nc(-c4ccco4)nn3c2=O)cc1OCC	NS3 helicase inh 38, core dimer inh 70 (no result: HSF1 inhib, HSF-1 act) | NS3 helicase cf 47 | DNA FID counter-2 inactive | FID counter DR inactive
O=C1/C(=C/c2cccc(F)c2)SC(=S)N1NS(=O)(=O)c1ccccc1	NS3 helicase inh 37 | NS3 helicase cf 70 | DNA FID counter-2 inactive
Cc1ccc(/C=C/C(=O)OCC(=O)NCCN2C(=O)CSC2=O)cc1	none
CC(C)C1Nc2c(O)cc(Cl)c([N+](=O)[O-])c2C2C=CCC21 (stereo unspecified)	NS3 helicase inh 37 (no result: core dimer inh) | NS3 helicase cf 58 | DNA FID counter-2 inactive

Screening data (PubChem BioAssay)
